Data reported in ChEMBL document CHEMBL1148969, “Lanostanoid triterpenes from Laetiporus sulphureus and apoptosis induction on HL-60 human myeloid leukemia cells” (J Nat Prod, 2004).
The source made the active and inactive calls. The rule behind the calls is not given here.

Tests used:
HL-60 [1] = test: Cytotoxicity against human HL60 cells after 96 hrs by MTT assay; assay type: functional, cell-based; details: for IC50: HL-60, 96 h
Procedure, shortened: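 HL-60 promyelocytic leukemia cells; growth inhibition read by MTT; IC50 determined graphically for each experiment by curve fitting. Mean ± SEM of two independent experiments with three determinations each; ursolic acid as positive control.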

HL-60 [2] = test: Induction apoptosis in human HL60 cells assessed as condensation of chromatin at 10 uM after 8 hrs by fluorescence microscopy; assay type: functional, cell-based
Procedure, shortened: (§1)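 HL-60 cells cultured with or without 10 µM compound for 8 h, stained with Hoechst 33258; nuclei examined by fluorescence microscopy for chromatin condensation, shrinkage and apoptotic bodies.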

HL-60 [3] = test: Induction apoptosis in human HL60 cells assessed as appearance of apoptotic bodies at 10 uM after 8 hrs by fluorescence microscopy; assay type: functional, cell-based; procedure, shortened: as §1
HL-60 [4] = test: Induction apoptosis in human HL60 cells assessed as appearance of apoptotic nuclei at 30 uM after 8 hrs by fluorescence microscopy; assay type: functional, cell-based
Procedure, shortened: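 Cells exposed to 30 µM for 8 h, then Hoechst 33258 (bisbenzimide) stained; apoptotic nuclei counted by fluorescence microscopy. Mean ± standard error of one experiment in triplicate, repeated once separately; etoposide as positive control.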

HL-60 [5] = test: Induction apoptosis in human HL60 cells assessed as […] DNA fragmentation at 30 uM after 16 hrs by electrophoresis; assay type: functional, cell-based
Procedure, shortened: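 Cells treated 16 h at 30 µM; total cellular DNA extracted, run on 2% agarose gel, ethidium bromide stained and internucleosomal ladder viewed under UV; etoposide 3 µM positive control.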

HL-60 [6] = test: Induction apoptosis in human HL60 cells assessed as caspase 3 activity at 10 uM after 6 hrs relative to control; assay type: functional
Procedure, shortened: (§2)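 HL-60 cells given 10 µM for 6 h; lysates with equal protein incubated with colorimetric substrate DEVD-pNA, absorbance at 405 nm. Expressed as fold increase over untreated control; representative experiment in duplicate; etoposide 10 µM positive control.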

HL-60 [7] = test: Induction apoptosis in human HL60 cells assessed as PARP1 cleavage at 10 uM after 6 hrs by SDS-PAGE; assay type: functional, cell-based
Procedure, shortened: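 After 6 h at 10 µM, equal protein from whole-cell lysates run on SDS-PAGE, blotted and probed with anti-PARP-1 monoclonal antibody detecting native 116 kDa and cleaved 85 kDa forms; etoposide positive control.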

HL-60 [8] = test: Induction apoptosis in human HL60 cells assessed as cytochrome c release from mitochondria at 10 uM after 6 hrs by Western blot analysis; assay type: functional, cell-based
Procedure, shortened: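 Cells treated 6 h at 10 µM; cytosolic fraction isolated and immunoblotted with monoclonal anti-cytochrome c (band near 15 kDa); β-actin loading control.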

HL-60 [9] = test: Induction apoptosis in human HL60 cells assessed as caspase 3 activity after 6 hrs; assay type: functional, cell-based; procedure, shortened: as §2

CC(C)=CCC[C@@H](C(=O)O)[C@H]1C[C@H](O)[C@@]2(C)C3=C(CC[C@]12C)[C@@]1(C)CC[C@H](O)C(C)(C)[C@@H]1CC3
Activity (HL-60 [1]): Dose-dependent effect | IC50 (HL-60 [1]): 12 µM

C=C(CC[C@@H](C(=O)O)[C@H]1C[C@H](O)[C@@]2(C)C3=C(CC[C@]12C)[C@@]1(C)CC[C@H](O)C(C)(C)[C@@H]1CC3)C(C)C [SULFURENIC ACID]
Activity (HL-60 [1]): Dose-dependent effect | IC50 (HL-60 [1]): 14 µM

C=C(CC[C@@H](C(=O)O)[C@H]1CC[C@@]2(C)C3=C(CC[C@]12C)[C@@]1(C)CC[C@H](OC(C)=O)C(C)(C)[C@@H]1CC3)C(C)C [ACETYL EBURICOIC ACID]
Activity (HL-60 [1]): Dose-dependent effect | IC50 (HL-60 [1]): 15 µM | Activity (HL-60 [2]): Active | Activity (HL-60 [3]): Active | Activity (HL-60 [4]): Active | Activity (HL-60 [5]): Active | fold change (FC) (HL-60 [6]): 7 | Activity (HL-60 [7]): Active | Activity (HL-60 [8]): Active | Activity (HL-60 [9]): Dose-dependent effect

C=C(CC[C@@H](C(=O)O)[C@H]1C[C@H](O)[C@@]2(C)C3=C(CC[C@]12C)[C@@]1(C)CCC(=O)C(C)(C)[C@@H]1CC3)C(C)C
Activity (HL-60 [1]): Dose-dependent effect | IC50 (HL-60 [1]): 407 µM

C[C@H]1[C@H](C)CC[C@]2(C(=O)O)CC[C@]3(C)C(=CC[C@@H]4[C@@]5(C)CC[C@H](O)C(C)(C)[C@@H]5CC[C@]43C)[C@H]12 [URSOLIC ACID]
Activity (HL-60 [1]): Dose-dependent effect | IC50 (HL-60 [1]): 21 µM

CC(=O)O[C@H]1CC[C@]2(C)C3=C(CC[C@H]2C1(C)C)[C@]1(C)CC[C@H]([C@@H](CCC=C(C)C)C(=O)O)[C@@]1(C)CC3 [ACETYL TRAMETENOLIC ACID]
Activity (HL-60 [1]): Dose-dependent effect | IC50 (HL-60 [1]): 31 µM | Activity (HL-60 [2]): Active | Activity (HL-60 [3]): Active | Activity (HL-60 [4]): Active | Activity (HL-60 [5]): Active | Activity (HL-60 [9]): Dose-dependent effect

C=C(CC[C@@H](C(=O)O)[C@H]1C[C@H](OC(C)=O)[C@@]2(C)C3=C(CC[C@]12C)[C@@]1(C)CCC(=O)C(C)(C)[C@@H]1CC3)C(C)C
Activity (HL-60 [1]): Dose-dependent effect | IC50 (HL-60 [1]): 25 µM | Activity (HL-60 [2]): Active | Activity (HL-60 [3]): Active | Activity (HL-60 [5]): Active | Activity (HL-60 [8]): Active | Activity (HL-60 [9]): Dose-dependent effect

C=C(CC[C@@H](C(=O)O)[C@H]1CC[C@@]2(C)C3=C(CC[C@]12C)[C@@]1(C)CC[C@H](O)C(C)(C)[C@@H]1CC3)C(C)C [EBURICOIC ACID]
Activity (HL-60 [1]): Dose-dependent effect | IC50 (HL-60 [1]): 25 µM | Activity (HL-60 [2]): Active | Activity (HL-60 [3]): Active | Activity (HL-60 [5]): Active | Activity (HL-60 [9]): Dose-dependent effect
